Measured values published in ChEMBL document CHEMBL2440012, “Design, synthesis and anticonvulsant properties of new N-Mannich bases derived from 3-phenylpyrrolidine-2,5-diones” (Bioorg Med Chem, 2013).
Active and inactive are the calls of the source. No cut-off for these calls is given here.

What was measured:
Mus musculus [1] = assay: Neurotoxicity in ip dosed albino CF1 mouse assessed as minimum motor impairment in half or more animals measured after 4 hrs by rotorod test; format: toxicity, organism-based; details: in vivo
Summary of the method: (§1)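 Male CF-1 mice given ip suspension in 0.5% methylcellulose/water at 30, 100 and 300 mg/kg; MES, scPTZ (pentylenetetrazole 85 mg/kg sc, CD97 dose for clonic seizures ≥5 s) and rotarod (inability to hold balance 1 min in each of three trials) assessed at 0.5 and 4 h; value is minimum dose active in half or more animals.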

Mus musculus [2] = assay: Neurotoxicity in ip dosed albino CF1 mouse assessed as minimum motor impairment in half or more animals measured after 0.5 hrs by rotorod test; format: toxicity, organism-based; details: in vivo; summary of the method: as §1
Mus musculus [3] = assay: Anticonvulsant activity in albino CF1 mouse assessed as protection against subcutaneous pentylenetetrazole-induced convulsion at 300 mg/kg, ip measured after 4 hrs; format: functional, organism-based; design: dose 300 mg/kg; summary of the method: as §1
Mus musculus [4] = assay: Anticonvulsant activity in albino CF1 mouse assessed as protection against subcutaneous pentylenetetrazole-induced convulsion at 300 mg/kg, ip measured after 0.5 hrs; format: functional, organism-based; design: dose 300 mg/kg; summary of the method: as §1
Mus musculus [5] = assay: Anticonvulsant activity in albino CF1 mouse assessed as protection against maximal electroshock-induced seizures at 300 mg/kg, ip measured after 0.5 hr; format: functional, organism-based; design: dose 300 mg/kg; summary of the method: as §1
Mus musculus [6] = assay: Anticonvulsant activity in albino CF1 mouse assessed as protection against maximal electroshock-induced seizures at 300 mg/kg, ip measured after 4 hrs; format: functional, organism-based; design: dose 300 mg/kg; summary of the method: as §1
Mus musculus [7] = assay: Neurotoxicity in albino CF1 mouse assessed as minimum motor impairment at 300 mg/kg, ip measured after 4 hrs by rotorod test; format: toxicity, organism-based; design: dose 300 mg/kg, route intraperitoneal; details: in vivo; summary of the method: as §1
Mus musculus [8] = assay: Neurotoxicity in albino CF1 mouse assessed as minimum motor impairment at 300 mg/kg, ip measured after 0.5 hr by rotorod test; format: toxicity, organism-based; design: dose 300 mg/kg, route intraperitoneal; details: in vivo; summary of the method: as §1
Mus musculus [9] = assay: Anticonvulsant activity in ip dosed albino CF1 mouse assessed as protection against maximal electroshock-induced seizures in half or more animals measured after 4 hrs; format: functional; details: read-out: MED; summary of the method: as §1
Rattus norvegicus [10] = assay: Anticonvulsant activity in albino Sprague-Dawley rat assessed as protection against maximal electroshock-induced seizures at 30 mg/kg, po measured after 4 hrs; format: functional
Summary of the method: (§2)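 Male Sprague-Dawley rats, four per group, dosed p.o. at 30 mg/kg in 0.5% methylcellulose/water suspension; MES test at 0.25, 0.5, 1, 2 and 4 h, motor impairment examined in parallel; number of rats out of four protected.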

Rattus norvegicus [11] = assay: Anticonvulsant activity in albino Sprague-Dawley rat assessed as protection against maximal electroshock-induced seizures at 30 mg/kg, po measured after 2 hrs; format: functional; summary of the method: as §2
Rattus norvegicus [12] = assay: Anticonvulsant activity in albino Sprague-Dawley rat assessed as protection against maximal electroshock-induced seizures at 30 mg/kg, po measured after 1 hr; format: functional; summary of the method: as §2
Rattus norvegicus [13] = assay: Anticonvulsant activity in albino Sprague-Dawley rat assessed as protection against maximal electroshock-induced seizures at 30 mg/kg, po measured after 0.5 hr; format: functional; summary of the method: as §2
Rattus norvegicus [14] = assay: Anticonvulsant activity in albino Sprague-Dawley rat assessed as protection against maximal electroshock-induced seizures at 30 mg/kg, po measured after 0.25 hr; format: functional; summary of the method: as §2
Mus musculus [15] = assay: Anticonvulsant activity in ip dosed albino CF1 mouse assessed as protection against maximal electroshock-induced seizures in half or more animals measured after 0.5 hr; format: functional; details: read-out: MED; summary of the method: as §1
Mus musculus [16] = assay: Anticonvulsant activity in albino CF1 mouse assessed as assessed as protection against 6 Hz psychomotor seizure at 100 mg/kg, ip after 4 hrs by minimal clonic seizure test; format: functional; details: route intraperitoneal
Summary of the method: (§3)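 Male CF-1 mice, groups of four, dosed ip in 0.5% methylcellulose/water suspension, then challenged by 6-Hz corneal stimulation at 32 mA (0.2 ms pulses, 3 s, constant current) at 0.25, 0.5, 1, 2 or 4 h; count of mice out of four protected from stunned posture/clonic seizure.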

Mus musculus [17] = assay: Anticonvulsant activity in albino CF1 mouse assessed as assessed as protection against 6 Hz psychomotor seizure at 100 mg/kg, ip after 2 hrs by minimal clonic seizure test; format: functional; details: route intraperitoneal; summary of the method: as §3
Mus musculus [18] = assay: Anticonvulsant activity in albino CF1 mouse assessed as assessed as protection against 6 Hz psychomotor seizure at 100 mg/kg, ip after 1 hr by minimal clonic seizure test; format: functional; details: route intraperitoneal; summary of the method: as §3
Mus musculus [19] = assay: Anticonvulsant activity in albino CF1 mouse assessed as assessed as protection against 6 Hz psychomotor seizure at 100 mg/kg, ip after 0.25 hr by minimal clonic seizure test; format: functional; details: route intraperitoneal; summary of the method: as §3
Mus musculus [20] = assay: Anticonvulsant activity in albino CF1 mouse assessed as assessed as protection against 6 Hz psychomotor seizure at 100 mg/kg, ip after 0.5 hr by minimal clonic seizure test; format: functional; details: route intraperitoneal; summary of the method: as §3

SMILES	MED (Mus musculus [2]) [mg/kg]	Activity (Mus musculus [3])	Activity (Mus musculus [4])	Activity (Mus musculus [5])	Activity (Mus musculus [6])	Activity (Mus musculus [7])	Activity (Mus musculus [8])	minimal effective dose (Mus musculus [9]) [mg/kg]	other results
O=C1CC(c2ccc(Cl)cc2)C(=O)N1CN1CCN(c2ccccc2Cl)CC1 (racemic)	300	inactive	inactive	inactive	inactive				MED (Mus musculus [1]): 300 mg/kg
O=C1CC(c2ccccc2Cl)C(=O)N1CN1CCN(c2ccc(Cl)cc2)CC1 (racemic)		inactive	inactive	inactive		Non-toxic	Non-toxic	300	
O=C1CC(c2cccc(Cl)c2)C(=O)N1CN1CCN(c2ccccc2F)CC1 (racemic)	300	inactive	inactive	inactive		Non-toxic		100	
O=C1CC(c2cccc(Cl)c2)C(=O)N1CN1CCOCC1 (racemic)	300	inactive	inactive			Non-toxic		100	Activity (Rattus norvegicus [10]): 50%; Activity (Rattus norvegicus [11]): 50%; Activity (Rattus norvegicus [12]): 50%; Activity (Rattus norvegicus [13]): 50%; Activity (Rattus norvegicus [14]): inactive; minimal effective dose (Mus musculus [15]): 100 mg/kg
O=C1CC(c2ccc(Cl)cc2)C(=O)N1CN1CCN(C2CCCCC2)CC1 (racemic)		inactive	inactive	inactive		Non-toxic	Non-toxic	100	
Cc1cccc(N2CCN(CN3C(=O)CC(c4cccc(Cl)c4)C3=O)CC2)c1 (racemic)	100	inactive	inactive	inactive		Non-toxic		30	
O=C1CC(c2ccc(Cl)cc2)C(=O)N1CN1CCN(c2cccc(Cl)c2)CC1 (racemic)	300	inactive	inactive	inactive				100	MED (Mus musculus [1]): 300 mg/kg
O=C1CC(c2ccccc2Cl)C(=O)N1CN1CCN(c2cccc(C(F)(F)F)c2)CC1 (racemic)		inactive	inactive	inactive		Non-toxic	Non-toxic	100	
O=C1CC(c2cccc(Cl)c2)C(=O)N1CN1CCN(c2ccccc2Cl)CC1 (racemic)		inactive	inactive	inactive	inactive	Non-toxic	Non-toxic		
O=C1CC(c2ccc(Cl)cc2)C(=O)N1CN1CCC(Cc2ccccc2)CC1 (racemic)		inactive	inactive	inactive		Non-toxic	Non-toxic	100	Activity (Mus musculus [16]): 25%; Activity (Mus musculus [17]): 75%; Activity (Mus musculus [18]): 0%; Activity (Mus musculus [19]): 0%; Activity (Mus musculus [20]): 0%
O=C1CC(c2cccc(Cl)c2)C(=O)N1CN1CCN(c2ccc(Cl)cc2)CC1 (racemic)		inactive	inactive			Non-toxic	Non-toxic	100	minimal effective dose (Mus musculus [15]): 300 mg/kg
O=C1CC(c2ccccc2Cl)C(=O)N1CN1CCN(C2CCCCC2)CC1 (racemic)		inactive	inactive	inactive		Non-toxic	Non-toxic	100	
O=C1CC(c2ccc(Cl)cc2)C(=O)N1CN1CCN(c2ncccn2)CC1 (racemic)	300	inactive	inactive	inactive	inactive	Non-toxic			
COc1ccccc1N1CCN(CN2C(=O)CC(c3cccc(Cl)c3)C2=O)CC1 (racemic)	300	inactive	inactive	inactive	inactive				MED (Mus musculus [1]): 300 mg/kg
O=C1CC(c2cccc(Cl)c2)C(=O)N1CN1CCN(C2CCCCC2)CC1 (racemic)		inactive	inactive			Non-toxic	Non-toxic	300	minimal effective dose (Mus musculus [15]): 300 mg/kg
O=C1CC(c2ccc(Cl)cc2)C(=O)N1CN1CCN(c2cccc(C(F)(F)F)c2)CC1 (racemic)	300	inactive	inactive	inactive		Non-toxic		100	
O=C1CC(c2ccccc2Cl)C(=O)N1CN1CCN(c2cccc(Cl)c2)CC1 (racemic)	100	inactive	inactive	inactive				100	MED (Mus musculus [1]): 300 mg/kg
O=C1CC(c2ccc(Cl)cc2)C(=O)N1CN1CCN(c2ccc(Cl)cc2)CC1 (racemic)		inactive	inactive	inactive	inactive	Non-toxic	Non-toxic		
O=C1CC(c2cccc(Cl)c2)C(=O)N1CN1CCN(c2cccc(Cl)c2)CC1 (racemic)		inactive	inactive	inactive	inactive	Non-toxic	Non-toxic		
O=C1CC(c2ccc(Cl)cc2)C(=O)N1CN1CCOCC1 (racemic)		inactive	inactive			Non-toxic	Non-toxic	300	minimal effective dose (Mus musculus [15]): 100 mg/kg
O=C1CC(c2cccc(Cl)c2)C(=O)N1CN1CCN(c2ncccn2)CC1 (racemic)		inactive	inactive	inactive		Non-toxic	Non-toxic	100	Activity (Rattus norvegicus [10]): inactive; Activity (Rattus norvegicus [11]): inactive; Activity (Rattus norvegicus [12]): inactive; Activity (Rattus norvegicus [13]): inactive; Activity (Rattus norvegicus [14]): inactive
O=C1CC(c2ccccc2)C(=O)N1CN1CCN(C2CCCCC2)CC1 (racemic)		inactive	inactive	inactive	inactive	Non-toxic	Non-toxic		
O=C1CC(c2ccccc2Cl)C(=O)N1CN1CCN(c2ccccc2Cl)CC1 (racemic)		inactive	inactive	inactive	inactive	Non-toxic	Non-toxic		
O=C1CC(c2cccc(Cl)c2)C(=O)N1CN1CCN(c2cccc(C(F)(F)F)c2)CC1 (racemic)	300	inactive	inactive					100	MED (Mus musculus [1]): 300 mg/kg; minimal effective dose (Mus musculus [15]): 100 mg/kg
O=C1CC(c2cccc(Cl)c2)C(=O)N1CN1CCC(Cc2ccccc2)CC1 (racemic)		inactive	inactive			Non-toxic	Non-toxic	100	Activity (Rattus norvegicus [10]): inactive; Activity (Rattus norvegicus [11]): 50%; Activity (Rattus norvegicus [12]): 25%; Activity (Rattus norvegicus [13]): inactive; Activity (Rattus norvegicus [14]): 50%; minimal effective dose (Mus musculus [15]): 300 mg/kg
